# Laboratory results taken from ChEMBL document CHEMBL4715904, “Discovery of an Anion-Dependent Farnesyltransferase Inhibitor from a Phenotypic Screen” (ACS Med Chem Lett, 2021).
# Active and inactive are the calls of the source. The calls are words filed in the database; no cut-off is given here.
# Experiments:
# [1] = Inhibition of recombinant rat FTase expressed in Escherichia coli using 3H-FPP and biotinylated-DESGPGCMSCKCVLS peptide as substrates incubated for 30 mins by scintillation proximity assay
# Method in brief: (§1)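 Cell-free FTase inhibition assay, standard protocol; anion-dependent variants repeated with added anion (dimethylallyl diphosphate at increasing concentrations, or other anions) beyond the standard-protocol level.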
# [2] = Inhibition of recombinant rat FTase expressed in Escherichia coli using 3H-FPP and biotinylated-DESGPGCMSCKCVLS peptide as substrates incubated for 30 mins in presence of 5 mM ATP by scintillation proximity assay; method in brief: as §1
# [3] = Inhibition of recombinant rat FTase expressed in Escherichia coli using 3H-FPP and biotinylated-DESGPGCMSCKCVLS peptide as substrates incubated for 30 mins in presence of 5 mM pyrophosphate by scintillation proximity assay; method in brief: as §1
# [4] = tested on: Human immunodeficiency virus 1; assay: Potentiation of vorinostat-induced reactivation of latent HIV-1 infected in human Jurkat 2C4 cells assessed as increase in HIV-1 transcription incubated for 24 hrs in presence of vorinostat by Steady-Glo luciferase reporter gene assay; assay type: functional, organism-based; conditions: Human immunodeficiency virus 1, 2C4, 24 h
# [5] = tested on: Human immunodeficiency virus 1; assay: Potentiation of vorinostat-induced reactivation of latent HIV-1 infected in human Jurkat 2C4 cells assessed as increase in HIV-1 transcription incubated for 24 hrs in presence of vorinostat by Steady-Glo luciferase reporter gene assay relative to control; assay type: functional
# [6] = tested on: Human immunodeficiency virus 1; assay: Reactivation of latent HIV-1 infected in human Jurkat 2C4 cells assessed as increase in HIV-1 transcription incubated for 24 hrs by Steady-Glo luciferase reporter gene assay; assay type: functional, organism-based; conditions: for EC50: Human immunodeficiency virus 1, 2C4, 24 h
# Method in brief: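 Jurkat 2C4 latent HIV reporter line (minimal provirus, Tat H12L, LTR-driven luciferase); latency reversal measured as increase in luciferase luminescence in cell lysates.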
# [7] = Inhibition of recombinant rat FTase expressed in Escherichia coli using 3H-FPP and biotinylated-DESGPGCMSCKCVLS peptide as substrates incubated for 30 mins in presence of 5 mM phosphate by scintillation proximity assay; method in brief: as §1
# [8] = Inhibition of recombinant rat FTase expressed in Escherichia coli using 3H-FPP and biotinylated-DESGPGCMSCKCVLS peptide as substrates incubated for 30 mins in presence of 2 mM DMA-PP by scintillation proximity assay; method in brief: as §1
# [9] = Inhibition of recombinant rat FTase expressed in Escherichia coli using 3H-FPP and biotinylated-DESGPGCMSCKCVLS peptide as substrates incubated for 30 mins in presence of 1 mM DMA-PP by scintillation proximity assay; method in brief: as §1
# [10] = Inhibition of rat recombinant FTase expressed in Escherichia coli using 3H-FPP and biotinylated-DESGPGCMSCKCVLS peptide as substrates incubated for 30 mins in presence of 5 mM thiosulfate by scintillation proximity assay; method in brief: as §1
# [11] = Inhibition of recombinant rat FTase expressed in Escherichia coli using 3H-FPP and biotinylated-DESGPGCMSCKCVLS peptide as substrates incubated for 30 mins in presence of 5 mM DMA-PP by scintillation proximity assay; method in brief: as §1
# [12] = target: T1, Mitochondrial inner membrane m-AAA protease component AFG3L2 (Homo sapiens, UniProt Q9Y4W6); assay: Displacement of (4-((1-neopentyl-1H-benzo[d]imidazol-2-yl)methyl)piperazin-1-yl)(1,3,5-trimethyl-1H-pyrazol-4-yl)methanone from AFG3L2 in vorinostat-stimulated human Jurkat 2C4 cells infected with latent HIV-1 by pull-down experiment based competitive binding assay; assay type: tissue-based
# Method in brief: (§2)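 Affinity matrix made by immobilizing the aminoethyl-linked probe on Sepharose beads at 5.8, 3 and 1.4 mM; beads exposed to lysates of Jurkat 2C4 cells pretreated with vorinostat (250 nM); bound proteins pulled down, with free compound competing for binding.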
# [13] = target: T2, Protein farnesyltransferase/geranylgeranyltransferase type-1 subunit alpha (Homo sapiens, UniProt P49354); assay: Displacement of (4-((1-neopentyl-1H-benzo[d]imidazol-2-yl)methyl)piperazin-1-yl)(1,3,5-trimethyl-1H-pyrazol-4-yl)methanone from FNTA in vorinostat-stimulated human Jurkat 2C4 cells infected with latent HIV-1 by pull-down experiment based competitive binding assay; method in brief: as §2
# Homo sapiens [14] = species: Homo sapiens; assay: Binding affinity to recombinant FTase (unknown origin) assessed as change in melting temperature at 20 uM by TdF assay
# [15] = target: T3, Protein farnesyltransferase subunit beta (Homo sapiens, UniProt P49356); assay: Displacement of (4-((1-neopentyl-1H-benzo[d]imidazol-2-yl)methyl)piperazin-1-yl)(1,3,5-trimethyl-1H-pyrazol-4-yl)methanone from FNTB in vorinostat-stimulated human Jurkat 2C4 cells infected with latent HIV-1 by pull-down experiment based competitive binding assay; assay type: tissue-based; method in brief: as §2
# [16] = target: T4, NmrA-like family domain-containing protein 1 (Homo sapiens, UniProt Q9HBL8); assay: Displacement of (4-((1-neopentyl-1H-benzo[d]imidazol-2-yl)methyl)piperazin-1-yl)(1,3,5-trimethyl-1H-pyrazol-4-yl)methanone from NMRAL1 in vorinostat-stimulated human Jurkat 2C4 cells infected with latent HIV-1 by pull-down experiment based competitive binding assay; assay type: tissue-based; method in brief: as §2
# Homo sapiens [17] = species: Homo sapiens; assay: Binding affinity to recombinant FTase (unknown origin) assessed as melting temperature at 20 uM by TdF assay (reference value: 46.2 +/- 0.2 degreeC)
# [18] = target: T1, Mitochondrial inner membrane m-AAA protease component AFG3L2; assay: Displacement of (1-(2-aminoethyl)-3,5-dimethyl-1H-pyrazol-4-yl)(4-((1-neopentyl-1H-benzo[d]imidazol-2-yl)methyl)piperazin-1-yl)methanone from AFG3L2 in vorinostat-stimulated human Jurkat 2C4 cells infected with latent HIV-1 by pull-down experiment based competitive binding assay; assay type: tissue-based; method in brief: as §2
# [19] = target: T2, Protein farnesyltransferase/geranylgeranyltransferase type-1 subunit alpha; assay: Displacement of (1-(2-aminoethyl)-3,5-dimethyl-1H-pyrazol-4-yl)(4-((1-neopentyl-1H-benzo[d]imidazol-2-yl)methyl)piperazin-1-yl)methanone from FNTA in vorinostat-stimulated human Jurkat 2C4 cells infected with latent HIV-1 by pull-down experiment based competitive binding assay
# [20] = target: T4, NmrA-like family domain-containing protein 1; assay: Displacement of (1-(2-aminoethyl)-3,5-dimethyl-1H-pyrazol-4-yl)(4-((1-neopentyl-1H-benzo[d]imidazol-2-yl)methyl)piperazin-1-yl)methanone from NMRAL1 in vorinostat-stimulated human Jurkat 2C4 cells infected with latent HIV-1 by pull-down experiment based competitive binding assay; assay type: tissue-based; method in brief: as §2
# [21] = target: T3, Protein farnesyltransferase subunit beta; assay: Displacement of (1-(2-aminoethyl)-3,5-dimethyl-1H-pyrazol-4-yl)(4-((1-neopentyl-1H-benzo[d]imidazol-2-yl)methyl)piperazin-1-yl)methanone from FNTB in vorinostat-stimulated human Jurkat 2C4 cells infected with latent HIV-1 by pull-down experiment based competitive binding assay
# T3 sequence (P49356 whole entry, the tested form may be a part): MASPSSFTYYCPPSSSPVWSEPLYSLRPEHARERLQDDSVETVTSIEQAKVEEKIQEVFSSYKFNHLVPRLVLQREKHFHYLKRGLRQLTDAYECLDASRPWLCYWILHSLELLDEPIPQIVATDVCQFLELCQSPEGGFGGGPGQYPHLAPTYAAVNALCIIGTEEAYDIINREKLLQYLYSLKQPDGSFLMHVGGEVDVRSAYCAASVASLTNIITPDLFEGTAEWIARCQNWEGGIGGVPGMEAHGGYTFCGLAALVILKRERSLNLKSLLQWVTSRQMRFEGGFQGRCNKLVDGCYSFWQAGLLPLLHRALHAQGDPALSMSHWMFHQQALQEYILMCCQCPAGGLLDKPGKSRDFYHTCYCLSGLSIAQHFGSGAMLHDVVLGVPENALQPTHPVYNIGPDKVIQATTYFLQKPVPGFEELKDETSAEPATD
# T1 sequence (Q9Y4W6 whole entry): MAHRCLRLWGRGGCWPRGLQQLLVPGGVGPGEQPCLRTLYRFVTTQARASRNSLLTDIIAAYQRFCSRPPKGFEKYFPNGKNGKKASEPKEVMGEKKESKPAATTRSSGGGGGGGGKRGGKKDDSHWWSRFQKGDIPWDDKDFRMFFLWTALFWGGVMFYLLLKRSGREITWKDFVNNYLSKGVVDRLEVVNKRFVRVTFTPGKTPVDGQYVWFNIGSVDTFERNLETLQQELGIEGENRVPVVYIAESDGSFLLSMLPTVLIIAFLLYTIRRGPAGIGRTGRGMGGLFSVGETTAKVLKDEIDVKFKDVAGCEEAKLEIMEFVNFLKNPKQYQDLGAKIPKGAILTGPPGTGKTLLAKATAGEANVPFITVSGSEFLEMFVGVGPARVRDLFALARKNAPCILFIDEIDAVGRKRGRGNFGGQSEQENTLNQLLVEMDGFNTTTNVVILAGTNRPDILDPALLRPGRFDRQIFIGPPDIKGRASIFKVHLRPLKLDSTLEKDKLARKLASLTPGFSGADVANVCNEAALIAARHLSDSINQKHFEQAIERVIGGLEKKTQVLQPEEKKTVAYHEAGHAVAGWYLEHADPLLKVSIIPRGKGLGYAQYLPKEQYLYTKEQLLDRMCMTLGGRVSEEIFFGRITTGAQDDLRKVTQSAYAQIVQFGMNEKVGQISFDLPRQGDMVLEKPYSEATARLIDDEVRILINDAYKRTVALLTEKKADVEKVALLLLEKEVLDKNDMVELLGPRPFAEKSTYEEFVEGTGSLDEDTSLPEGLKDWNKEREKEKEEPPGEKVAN
# T4 sequence (Q9HBL8 whole entry, the tested form may be a part): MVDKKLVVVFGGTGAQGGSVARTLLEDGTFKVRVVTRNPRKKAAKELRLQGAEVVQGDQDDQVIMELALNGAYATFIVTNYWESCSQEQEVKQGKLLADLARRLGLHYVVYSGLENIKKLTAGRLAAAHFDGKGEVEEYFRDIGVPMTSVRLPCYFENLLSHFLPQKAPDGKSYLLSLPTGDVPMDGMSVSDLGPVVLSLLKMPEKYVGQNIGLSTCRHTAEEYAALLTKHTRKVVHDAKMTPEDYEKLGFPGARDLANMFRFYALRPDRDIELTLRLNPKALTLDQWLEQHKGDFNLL
compound,measurement,setting,value
N#Cc1ccc(Cn2cncc2CN2CCN(c3cccc(Cl)c3)C(=O)C2)cc1 [L-778123 FREE BASE],IC50,[1],50 nM
same,IC50,[2],50 nM
same,IC50,[3],70 nM
same,EC50,[4],170 nM
same,Activity,[5],100%
same,Activity,[6],Active
same,IC50,[7],70 nM
same,IC50,[8],100 nM
same,IC50,[9],40 nM
same,IC50,[10],50 nM
same,IC50,[11],70 nM
CCn1c(CN2CCN(C(=O)c3c(C)nn(C)c3C)CC2)nc2ccccc21,inhibition,[12],inactive
same,inhibition,[13],inactive
same,ΔTm,Homo sapiens [14],2 °C
same,IC50,[2],> 40000 nM
same,IC50,[3],> 40000 nM
same,EC50,[4],> 8000 nM
same,EC50,[6],> 8000 nM
same,IC50,[7],> 40000 nM
same,inhibition,[15],inactive
same,IC50,[10],> 40000 nM
same,inhibition,[16],inactive
Cc1nn(C)c(C)c1C(=O)N1CCN(Cc2nc3ccccc3n2CC(C)(C)C)CC1,IC50,[1],≥ 20000 nM
same,Tm,Homo sapiens [17],50.4 °C
same,ΔTm,Homo sapiens [14],4.2 °C
same,IC50,[2],250 nM
same,IC50,[3],2500 nM
same,EC50,[4],340 nM
same,Activity,[5],100%
same,Kd,[18],19000 nM
same,EC50,[6],> 8000 nM
same,Kd,[19],340 nM
same,IC50,[7],1300 nM
same,IC50,[8],900 nM
same,Kd,[20],19000 nM
same,IC50,[9],1000 nM
same,IC50,[10],2100 nM
same,IC50,[11],500 nM
same,Kd,[21],475 nM
CC(=O)NCCn1nc(C)c(C(=O)N2CCN(Cc3nc4ccccc4n3CC(C)(C)C)CC2)c1C,EC50,[4],1100 nM
same,EC50,[6],> 8000 nM
